According to the array DNA melting data of Ke et al. (doi:10.1101/2024.01.08.574731):

Columns and labels:
[1] = folding enthalpy; higher = less favourable; fluorescence melt of hairpins on a sequencing array, two-state fit; conditions: sodium 0.088 M
Procedure, shortened: (§1)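 Melting temperature and folding enthalpy were obtained by bootstrapped two-state fitting. Fits used Cy3 fluorescence of library hairpins with annealed Cy3 and quencher oligos on a sequenced MiSeq flow cell, imaged in 50 mM Na-HEPES pH 8.0, 25 mM NaCl in 2.5 °C steps up to 60 °C and normalised to pre-quench Cy3 and control constructs. Four replicates were combined by inverse-variance weighting, and fitted temperatures were raised by 9.35 °C to match UV melts.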

[2] = melting temperature; fluorescence melt of hairpins on a sequencing array, two-state fit, raised by 9.35 °C to match UV melts; conditions: sodium 0.088 M
Procedure, shortened: as §1

Sequence | folding enthalpy [1] [kcal/mol] | Tm [2] [°C]
GGGAAACGAAAGTTCCCC (((.(((....))).))) | -30.6 | 51
GGGAAAGGAAACTCTCCC ((((.((....)).)))) | -17.2 | 30.2
GGGAACCGAAAGGTCCCC (((.(((....))).))) | -25.4 | 58.1
GGGAACCGAAAGGTGCCC (((.(((....))).))) | -41.4 | 64.3
GGGAACGAAAGTTACCCC ((((((....)))..))) | -20.2 | 53.4
GGGAACGAAAGTTTGCCC ((((((....)))..))) | -20.8 | 31.8
GGGAACGCGAAAGCGCCC (((..(((....)))))) | -16.4 | 46.5
GGGAAGGGAAACCCTCCC ((((.((....)).)))) | -28.1 | 46.8
GGGAAGGGAAACCTTCTC (.(((((....))))).) | -23.8 | 46.6
GGGAAGGGAAACTTTCCC (((((.(....).))))) | -26 | 45.5
GGGAAGTCGAAAGACCCC (((..(((....)))))) | -22.7 | 44.8
GGGAATACGAAAGTACCC (((..(((....)))))) | -23 | 33.9
GGGAATCCGAAAGGACCC (((..(((....)))))) | -18.1 | 38.1
GGGAATGGAAACATTCCC (((((((....))))))) | -54.2 | 62
GGGAATGGAAACGTTCCC (((((.(....).))))) | -38 | 50.6
GGGACACCGAAAGGTCCC (((..(((....)))))) | -27.7 | 51.4
GGGACCCGAAAGGGACCC (((.(((....))).))) | -31.1 | 67
GGGACCGAAAGGTACCC ((((((....))).))) | -18.9 | 64.1
GGGACCGAAAGGTGACCC ((((((....)))..))) | -17.6 | 45.6
GGGACCGAAAGGTTTCCC ((((((....)))..))) | -18.6 | 42.5
GGGACCGGAAACGATCCC ((((.((....)).)))) | -45.8 | 50.8
GGGACGGCGAAAGCCCCC (((..(((....)))))) | -14.8 | 42.3
GGGACGGGAAACCACCCC (((..((....))..))) | -18.4 | 32.1

Sequence | folding enthalpy [1] [kcal/mol] | Tm [2] [°C]
GGGACTCGAAAGAGCCCC (((.(((....))).))) | -34.6 | 57.1
GGGACTGGAAACAGCCCC (((.(((....))).))) | -35.3 | 51.9
GGGACTTCGAAAGAACCC (((..(((....)))))) | -5.69 | 29.8
GGGAGACGAAAGTCACCC (((.(((....))).))) | -31.5 | 58.2
GGGAGACGAAAGTCCCC (((.(((....)))))) | -35.5 | 56.4
GGGAGCCGAAAGGCCCC (((.(((....)))))) | -20.1 | 69
GGGAGCCGAAAGGCCCCC (((.(((....))).))) | -21.3 | 65.9
GGGAGCGAAAGCTATCCC ((((((....)))..))) | -16.6 | 48
GGGAGCGAAAGCTTACCC ((((((....)))..))) | -16.9 | 42.5
GGGAGCGAAAGCTTCCC ((((((....))).))) | -20.5 | 61.7
GGGAGCGAAAGCTTTCCC ((((((....)))..))) | -16.3 | 40.4
GGGAGCGCGAAAGCGCCC (((..(((....)))))) | -10.1 | 58.6
GGGAGCGGAAACACTCCC (((((.(....).))))) | -37.7 | 50.8
GGGAGCGGAAACGCTTCC ((.((((....)))).)) | -33.7 | 61.4
GGGAGGCGAAAGCCCCCC (((.(((....))).))) | -17.2 | 64.8
GGGAGTGGAAACACTTCC ((.((((....)))).)) | -36.2 | 50.5
GGGATACCGAAAGGTCCC (((..(((....)))))) | -17.4 | 45.2
GGGATATCGAAAGATCCC (((..(((....)))))) | -27.9 | 43.4
GGGATCCGAAAGGACCCC (((.(((....))).))) | -35.2 | 59.1
GGGATCGAAAGATAGCCC ((((((....)))..))) | -17.3 | 32.4
GGGATCGAAAGATTCCC ((((((....))).))) | -25 | 51
GGGATCGGAAACGATTCC ((.((((....)))).)) | -40.7 | 53.5
GGGATCGGAAACGGTTCC ((.(.((....)).).)) | -35.7 | 40.9

Sequence | folding enthalpy [1] [kcal/mol] | Tm [2] [°C]
GGGATGCCGAAAGGCCCC (((..(((....)))))) | -15.6 | 46.6
GGGATGCGAAAGCACCCC (((.(((....))).))) | -27.7 | 61.4
GGGATTCGAAAGAAACCC (((.(((....))).))) | -48.4 | 50.6
GGGATTGGAAACAATCTC (.(((((....))))).) | -28.3 | 45.3
GGGATTGGAAACAGTTCC ((.(.((....)).).)) | -16.6 | 34.3
GGGATTGGAAACGATCTC (.(((.(....).))).) | -15.3 | 31.4
GGGCAAACGAAAGTTCCC (((..(((....)))))) | -19.5 | 35.6
GGGCAACGAAAGTTTCCC (((.(((....))).))) | -32.1 | 47.4
GGGCACCGAAAGGTCCC (((.(((....)))))) | -34 | 54.5
GGGCACGAAAGTGCGCCC ((((((....)))..))) | -11.8 | 54.9
GGGCACGAAAGTGGACCC ((((((....)))..))) | -17.9 | 53.6
GGGCACGGAAACGCACCC (((..((....))..))) | -20.2 | 35.6
GGGCACGGAAACGTACCC (((.(((....))).))) | -40.1 | 51.4
GGGCACGGAAACGTGCTC (.(((((....))))).) | -14.6 | 63.2
GGGCACGGAAACGTGTCC ((.((((....)))).)) | -40.8 | 63.4
GGGCAGAAATGCCC (((((....))))) | -24 | 65.2
GGGCAGCGAAAGCTCCCC (((.(((....))).))) | -18.3 | 56.3
GGGCAGCGAAAGCTTCCC (((.(((....))).))) | -38.7 | 55.8
GGGCAGGGAAACCCGCCC ((((.((....)).)))) | -38.2 | 60
GGGCAGGGAAACCTACCC (((.(((....))).))) | -29.2 | 45.5
GGGCATCCGAAAGGACCC (((..(((....)))))) | -18.3 | 38.6
GGGCATCGAAAGATACCC (((.(((....))).))) | -31.6 | 49.5
GGGCATGCGAAAGCACCC (((..(((....)))))) | -18.6 | 42.3

Sequence | folding enthalpy [1] [kcal/mol] | Tm [2] [°C]
GGGCATGGAAACATACCC (((.(((....))).))) | -31.8 | 44.1
GGGCATGGAAACGTGCCC (((((.(....).))))) | -50.3 | 60
GGGCCACGAAAGTGCCC (((.(((....)))))) | -21.9 | 61.6
GGGCCCACGAAAGTGCCC (((..(((....)))))) | -18.8 | 50.4
GGGCCCGAAAGGGAGCCC ((((((....)))..))) | -23.8 | 62.3
GGGCCCGGAAACGGACCC (((.(((....))).))) | -39.3 | 58.8
GGGCCGCGAAAGCGTCCC (((.(((....))).))) | -20.4 | 65.8
GGGCCGGGAAACCGACCC (((.(((....))).))) | -43.9 | 57.5
GGGCCGGGAAACCGGTCC ((.((((....)))).)) | -38.3 | 68.8
GGGCCTACGAAAGTACCC (((..(((....)))))) | -9.06 | 34.7
GGGCCTCGAAAGAGCCC (((.(((....)))))) | -37.9 | 62.3
GGGCCTCGAAAGAGCCCC (((.(((....))).))) | -15.7 | 57.2
GGGCCTGGAAACAAGCCC ((((.((....)).)))) | -33.3 | 47.4
GGGCGACGAAAGTCTCCC (((.(((....))).))) | -43.2 | 53.6
GGGCGAGCGAAAGCTCCC (((..(((....)))))) | -13.1 | 50.5
GGGCGAGGAAACCCGCCC (((((.(....).))))) | -34.7 | 64.5
GGGCGATCGAAAGATCCC (((..(((....)))))) | -17.1 | 48.6
GGGCGCCGAAAGGCCCCC (((.(((....))).))) | -14 | 65.5
GGGCGCCGAAAGGCTCCC (((.(((....))).))) | -25.7 | 60.7
GGGCGCGAAAGCGTACCC ((((((....)))..))) | -13.1 | 56.3
GGGCGCGAAAGCGTTCCC ((((((....)))..))) | -13.7 | 52.3
GGGCGGCGAAAGCCCCCC (((.(((....))).))) | -16.6 | 63.9
